Source: ChEMBL document CHEMBL3244350, “Antitumor and antiinflammatory agents: N-benzoyl-protected cyanomethyl esters of amino acids” (J Med Chem, 1979)
Calls of active or inactive are those of the source. No cut-off for these calls is given here.

What was measured:
Mus musculus [1] = assay: Antiinflammatory activity in CF1 mouse assessed as increase in foot weight at 20 mg/kg, ip administered 3 hrs and 30 mins prior to carrageenan-challenge measured after 3 hrs (reference value: 97 +/- 10 mg); format: functional; details: route intraperitoneal
Mus musculus [2] = organism: Mus musculus; assay: Toxicity in CF1 mouse; format: organism-based; details: in vivo
Mus musculus [3] = assay: Antitumor activity against mouse P388 cells allografted in DBA/2 mouse assessed as tumor growth inhibition at 20 mg/kg, ip qd for 2 weeks (reference value: 100%); format: functional; details: route intraperitoneal
Method in brief: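 DBA/2 male mice (20 g) implanted with 10^6 P-388 cells on day 0, then dosed ip at 20 mg/kg/day for 2 weeks. T/C computed by the NIH protocol; T/C ≥120 counted as significant. 5-Fluorouracil served as internal standard.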

Mus musculus [4] = assay: Antitumor activity against mouse EAC allografted in CF1 mouse assessed as tumor growth inhibition at 20 mg/kg, ip qd for 7 days (reference value: 0%); format: functional; details: 168 h, route intraperitoneal
Mus musculus [5] = assay: Antitumor activity against mouse EAC allografted in CF1 mouse assessed as ascrit fluid volume at 20 mg/kg, ip qd for 7 days (reference value: 6.63 +/- 1.24 mL); format: functional; details: route intraperitoneal
Mus musculus [6] = assay: Antiinflammatory activity in CF1 mouse assessed as inhibition of carrageenan-induced paw edema at 20 mg/kg, ip administered 3 hrs and 30 mins prior to carrageenan-challenge measured after 3 hrs (reference value: 0%); format: functional; details: route intraperitoneal
Mus musculus [7] = assay: Antitumor activity against mouse P388 cells allografted in DBA/2 mouse assessed as host survival on day 7 at 20 mg/kg, ip qd for 2 weeks; format: functional; details: route intraperitoneal
Method in brief: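 P388 leukemia in male DBA/2 mice (20 g): 10⁶ cells implanted on day 0. Compounds were given ip at 20 (mg/kg)/day for 2 weeks. Survival was expressed as T/C by the NIH protocol; T/C > 120 counted as significant. 5-Fluorouracil was the internal standard.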

Mus musculus [8] = assay: Antiinflammatory activity in CF1 mouse assessed as increase in foot weight at 10 mg/kg, ip administered 3 hrs and 30 mins prior to carrageenan-challenge measured after 3 hrs (reference value: 97 +/- 10 mg); format: functional; details: route intraperitoneal
Mus musculus [9] = assay: Antiinflammatory activity in CF1 mouse assessed as inhibition of carrageenan-induced paw edema at 10 mg/kg, ip administered 3 hrs and 30 mins prior to carrageenan-challenge measured after 3 hrs (reference value: 0%); format: functional; details: route intraperitoneal
Mus musculus [10] = assay: Antitumor activity against mouse EAC allografted in CF1 mouse assessed as host survival on day 7 at 20 mg/kg, ip qd for 7 days; format: functional, organism-based; set-up: dose 20 mg/kg
Mus musculus [11] = assay: Immunosuppressive activity in mouse splenic lymphocytes isolated from 25 mg/kg, ip on days 2,3 and 4 treated CF1 mouse assessed as reduction in sheep red blood cell antigen-induced plaque-forming response (reference value: 100%); set-up: scale not given: the % may be the effect or the level left; details: route intraperitoneal
Mus musculus [12] = assay: Immunosuppressive activity in mouse splenic lymphocytes isolated from 0.1 mg, ip on days 2,3 and 4 treated CF1 mouse assessed as reduction in sheep red blood cell antigen-induced plaque-forming response (reference value: 100%); set-up: scale not given: the % may be the effect or the level left
[13] = Acute toxicity in CF1 mouse; format: organism-based; details: in vivo
Rattus norvegicus [14] = assay: Antipyretic activity in Sprague-Dawley rat assessed as decrease in yeast/mycobacterium butyricum-induced increase temperature at 5 mg/kg, ip; format: functional, organism-based; set-up: dose 5 mg/kg
Rattus norvegicus [15] = assay: Antipyretic activity in Sprague-Dawley rat assessed as decrease in yeast/mycobacterium butyricum-induced increase temperature at 2.5 mg/kg, ip; format: functional, organism-based; set-up: dose 2.5 mg/kg
Mus musculus [16] = assay: Analgesic activity in CF1 mouse assessed as inhibition of acetic acid-induced pain measured for 10 mins at 2.5 mg/kg,ip administration 5 mins prior to test by […]; format: functional, organism-based; set-up: dose 2.5 mg/kg
Mus musculus [17] = assay: Analgesic activity in CF1 mouse assessed as inhibition of acetic acid-induced writhing reflex measured for 10 mins at 20 mg/kg,ip administration 5 mins prior to test by […]; format: functional, organism-based; set-up: dose 20 mg/kg
Mus musculus [18] = assay: Analgesic activity in CF1 mouse assessed as inhibition of acetic acid-induced pain measured for 10 mins at 5 mg/kg,ip administration 5 mins prior to test by […]; format: functional, organism-based; set-up: dose 5 mg/kg

SMILES	Activity (Mus musculus [1]) [mg]	Activity (Mus musculus [2])	T/C (Mus musculus [3])	inhibition in vivo at 20 mg/kg (Mus musculus [4]) [%]	Activity (Mus musculus [5]) [mL]	inhibition in vivo at 20 mg/kg (Mus musculus [6]) [%]	Survival (Mus musculus [7]) [days]	Activity (Mus musculus [8]) [mg]	inhibition in vivo at 10 mg/kg (Mus musculus [9]) [%]	Activity (Mus musculus [10])	Activity (Mus musculus [11]) [%]	Activity (Mus musculus [12]) [%]	LD50 [13] [µmol/kg]	Activity (Rattus norvegicus [14])	Activity (Rattus norvegicus [15])	Activity (Mus musculus [16])	inhibition (Mus musculus [17])	Activity (Mus musculus [18])
N#CCOC(=O)[C@H](Cc1ccc(O)cc1)NC(=O)c1ccccc1	75	Non-toxic	113	42.3	1.98	41	11.3	–	–	–	–	–	–	–	–	–	–	–
COc1ccc2c(c1)c(CC(=O)O)c(C)n2C(=O)c1ccc(Cl)cc1 [INDOMETHACIN]	97	–	100	–	–	0	9.66	23	74	–	–	–	–	–	–	–	–	–
N#CCOC(=O)[C@H](Cc1ccccc1)NC(=O)[C@H](Cc1ccccc1)NC(=O)OCc1ccccc1	61	Non-toxic	–	43	2.1	30	–	–	–	–	–	–	–	–	–	–	–	–
CC(C)C(NC(=O)c1ccccc1)C(=O)OCC#N (configuration not stated)	82	Non-toxic	109	99.9	0.07	24	10.5	–	–	–	–	–	–	–	–	–	–	–
N#CCOC(=O)CCNC(=O)c1ccccc1	75	Non-toxic	–	11.6	4.96	31	–	–	–	–	–	–	–	–	–	–	–	–
N#CCOC(=O)CNC(=O)OCc1ccccc1	48	Non-toxic	–	29	2.2	45	–	–	–	Active	58	–	–	–	–	–	–	–
N#CCOC(=O)CNC(=O)c1ccccc1	55	Non-toxic	109	40.2	2.85	50	10.5	–	–	Active	–	–	–	–	–	–	–	–
Sc1ncnc2nc[nH]c12 [MERCAPTOPURINE ANHYDROUS]	–	–	–	99.6	0.7	–	–	–	–	Active	–	–	–	–	–	–	–	–
N#CCOC(=O)CCCCCNC(=O)OCc1ccccc1	63	Non-toxic	–	54	1	28	–	–	–	Active	–	–	–	–	–	–	–	–
Cc1ccc(S(=O)(=O)N[C@@H](Cc2ccccc2)C(=O)OCC#N)cc1	69	Non-toxic	94	97	0.4	21	9.1	–	–	–	–	–	–	–	–	–	–	–
N#CCOC(=O)[C@@H]1CCCN1C(=O)c1ccccc1	67	Non-toxic	93	59.3	2.93	39	9	–	–	–	–	–	–	–	–	–	–	–
C[C@H](NC(=O)c1ccccc1)C(=O)OCC#N	56	Non-toxic	101	98.2	0.1	49	9.8	–	–	Active	–	–	–	–	–	–	–	–
N#CCOC(=O)CCCNC(=O)c1ccccc1	68	Non-toxic	104	43.1	2.78	37	10	–	–	–	–	–	–	–	–	–	–	–
N#CCOC(=O)C(Cc1ccccc1)NC(=O)OCc1ccccc1 (configuration not stated)	54	Non-toxic	–	86	0.4	38	–	–	–	Active	–	–	–	–	–	–	–	–
CC(C)C[C@H](NC(=O)c1ccccc1)C(=O)OCC#N	77	Non-toxic	117	87.2	0.8	29	11.3	–	–	–	–	–	–	–	–	–	–	–
O=c1[nH]cc(F)c(=O)[nH]1 [FLUOROURACIL]	–	–	186	–	–	–	18	–	–	–	–	–	–	–	–	–	–	–
N#CCOC(=O)CCCCCNC(=O)c1ccccc1	65	Non-toxic	–	45.2	2.73	40	10.3	–	–	Active	–	–	–	–	–	–	–	–
N[C@@H](Cc1ccc(N(CCCl)CCCl)cc1)C(=O)O [MELPHALAN]	–	–	–	–	–	–	–	–	–	–	100	51	–	–	–	–	–	–
Cc1ccc(S(=O)(=O)N[C@@H](Cc2ccccc2)C(=O)CCl)cc1 [TPCK]	31	–	–	100	0.01	56	–	–	–	–	–	–	210	–	–	–	–	–
CC(NC(=O)c1ccccc1)C(=O)OCC#N (configuration not stated)	87	Non-toxic	100	43.3	2.91	25	9.7	–	–	Active	–	–	–	–	–	–	–	–
CCC(C)C(NC(=O)c1ccccc1)C(=O)OCC#N (configuration not stated)	89	Non-toxic	122	46.6	2.97	18	11.8	–	–	–	–	–	–	–	–	–	–	–
N#CCOC(=O)[C@H](Cc1ccccc1)NC(=O)OCc1ccccc1	39	Non-toxic	68	99.9	0.2	55	6.6	–	–	Active	86	–	–	inactive	inactive	inactive	Active	inactive
CC(=O)N[C@@H](Cc1ccccc1)C(=O)OCC#N	49	Non-toxic	–	16	3.9	44	–	–	–	Active	–	–	–	–	–	–	–	–
N#CCOC(=O)[C@H](Cc1ccccc1)NC(=O)c1ccccc1	43	Non-toxic	–	47	1.8	51	–	–	–	–	–	–	–	–	–	–	–	–
